Results on 15 compounds are retold here after ChEMBL document CHEMBL1139079, “Synthesis and HIV-1 integrase inhibitory activity of spiroundecane(ene) derivatives” (Bioorg Med Chem Lett, 2007).

Activity calls are given as the source filed them. The rule behind the calls is not given here.

Series [1] addresses Human immunodeficiency virus type 1 integrase (Human immunodeficiency virus 1) (UniProt Q7ZJM1). The series can be described thus: (§1) Inhibition of recombinant HIV1 integrase 3'-end processing activity. In a few lines: (§2)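 Recombinant HIV-1 integrase with a 21 bp duplex substrate, 5'-[32P]-labelled. 3'-processing read as release of the terminal dinucleotide; strand transfer read as DNA products longer than the starting substrate. Products resolved by PAGE. IC50 given as mean and standard deviation of at least three independent experiments.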

Series [2] can be described thus: Cytotoxicity against MT2 cells. The format is cell-based. To be noted: human.
Series [3] addresses Human immunodeficiency virus type 1 integrase (Human immunodeficiency virus 1) (UniProt Q7ZJM1). The series can be described thus: (§3) Inhibition of recombinant HIV1 integrase strand transfer activity. The method, boiled down: as §2
The target in series [4] is T1, Human immunodeficiency virus type 1 integrase (Human immunodeficiency virus 1, UniProt Q7ZJM1). The series is described as §1. The method, boiled down:
as §2

Series [5] has as its target T1, Human immunodeficiency virus type 1 integrase. The series is described as §3. In a few lines: as §2
Series [6] shares this target. The series can be described thus: Inhibition of recombinant HIV1 integrase mediated-disintegration activity. The method, boiled down:
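Reverse of strand transfer, run with recombinant HIV-1 integrase on a Y-oligomer substrate carrying a 5'-[32P] label. Cleavage of the 34-mer strand releases a radiolabelled 19-bp oligonucleotide, which was detected by PAGE after reactions over a range of drug concentrations. IC50 derived from the gel analysis.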

Sequence of Human immunodeficiency virus type 1 integrase (Human immunodeficiency virus 1) (Q7ZJM1 as listed by the source): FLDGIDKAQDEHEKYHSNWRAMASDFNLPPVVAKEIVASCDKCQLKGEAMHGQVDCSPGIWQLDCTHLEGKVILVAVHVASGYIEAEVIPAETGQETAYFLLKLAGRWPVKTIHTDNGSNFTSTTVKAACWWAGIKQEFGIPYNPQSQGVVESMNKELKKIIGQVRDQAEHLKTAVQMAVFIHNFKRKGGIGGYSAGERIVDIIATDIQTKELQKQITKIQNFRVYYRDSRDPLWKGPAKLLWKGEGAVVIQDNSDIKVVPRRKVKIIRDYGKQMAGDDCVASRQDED
T1 sequence (Q7ZJM1 whole entry): as the sequence (Q7ZJM1 as listed by the source) above

As to `COc1ccc([C@@H]2CC(=O)C[C@H](c3ccco3)C23C(=O)OC(C)(C)OC3=O)cc1O`, the outcome in series [1] and in series [3] was inactive. In addition, the CC50 – broadly, the concentration at which the toxic effect on the cells reaches its halfway point – in series [2] was more than 111 µM.
In the case of `COc1ccc([C@@H]2CC(=O)C[C@H](c3ccccc3OC)C23C(=O)OC(C)(C)OC3=O)cc1O`, the result in series [1] and in series [3] was inactive. The CC50 in series [2] is more than 111 µM.
For the compound `COc1cccc([C@@H]2CC(=O)C[C@H](c3ccco3)C23C(=O)OC(C)(C)OC3=O)c1OC`, the IC50 (usually the point on the concentration scale where inhibition reaches its midpoint) in series [4] came out at 44.8 µM; in series [5], 44.2 µM. Moreover, the half-maximal cytotoxic concentration (CC50) in series [2] is more than 111 µM.
For `COc1ccc([C@@H]2CC(=O)C[C@H](c3ccco3)C23C(=O)OC(C)(C)OC3=O)cc1`, the IC50 in series [4] stood at 130 µM; in series [5], 36.3 µM. In addition, the CC50 in series [2] was more than 111 µM.
`CC1(C)OC(=O)C2(C(=O)O1)[C@@H](c1ccco1)CC(=O)C[C@H]2c1ccco1`: the IC50 in series [4] was found to be 32.9 µM; in series [6] it was 81.4 µM; in series [5] it was 17.6 µM. Besides, the CC50 in series [2] is more than 111 µM.
For `CCOC(=O)C1=C(O)CCC2(C(=O)OC(C)(C)OC2=O)[C@H]1c1ccccc1OC`, the outcome in series [1] was inactive. Moreover, in series [2], the CC50 is more than 111 µM. Besides, the IC50 in series [5] stood at 281 µM.
For the compound `CCOC(=O)C1=C(O)CCC2(C(=O)OC(C)(C)OC2=O)[C@H]1c1ccco1`, the results for the IC50 in series [4], in series [6] and in series [5] were 67.8 µM, 213 µM and 43.8 µM, respectively. In series [2], this compound displayed a CC50 of more than 111 µM.
For the compound `CC1(C)OC(=O)C2(C(=O)O1)[C@@H](c1ccco1)CC(=O)C[C@H]2c1c[nH]c2ccccc12`, the IC50 was determined as 11.1 µM in series [4], 19.2 µM in series [6] and 9.6 µM in series [5]. In series [2], this compound came in with a CC50 of more than 111 µM.
Regarding `COc1ccc([C@H]2CC(=O)CCC23C(=O)OC(C)(C)OC3=O)cc1`, the results for the IC50 in series [4] and in series [5] were 142 µM and 97.5 µM, respectively. Also, in series [2], the CC50 is more than 111 µM.
`CC1(C)OC(=O)C2(C(=O)O1)[C@@H](c1ccco1)CC(=O)C[C@H]2c1ccccc1Cl`: the result in series [1] and in series [3] was inactive. For the same compound, the CC50 in series [2] is more than 111 µM.
For `CC1(C)OC(=O)C2(C(=O)O1)[C@@H](c1ccco1)CC(=O)C[C@H]2c1ccc(F)cc1`, the outcome in series [1] and in series [3] was inactive. This compound also gave a CC50 in series [2] of more than 111 µM.
In the case of `CC1(C)OC(=O)C2(C(=O)O1)[C@@H](c1ccco1)CC(=O)C[C@H]2c1ccccc1`, the results for the half-inhibitory concentration (IC50) in series [4] and in series [5] were 141 µM and 132 µM, respectively. Besides, the CC50 in series [2] was more than 111 µM.
For `COc1ccc([C@@H]2CC(=O)C[C@H](c3ccco3)C23C(=O)OC(C)(C)OC3=O)cc1OC` the same measures were 111 µM, 91.5 µM and more than 111 µM.
Turning to `CC1(C)OC(=O)C2(C(=O)O1)[C@@H](c1ccco1)CC(=O)C[C@H]2c1ccc(Br)cc1`, the result in series [1] and in series [3] was inactive. Further, the CC50 in series [2] is more than 111 µM.
Turning to `COc1ccc([C@@H]2CC(=O)C[C@H](c3ccco3)C23C(=O)OC(C)(C)OC3=O)c(C)c1`, the outcome in series [1] and in series [3] was inactive. The compound also showed a CC50 in series [2] of more than 111 µM.
